SENP1 FRET inh: human SENP1 catalytic domain inhibitors, primary screen, biochemical, FRET, uHTS; recombinant SENP1 catalytic domain, CyPet-SUMO1-YPet FRET cleavage; AID 624204, 2012; actives 0.21% (n = 360,000); inhibition, % at 10 µM;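 active means inhibition at least 30% at 10 µM, raw YFP signal under a set limit, fluorescence ratio 0.5 to 1.5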
Target sequence (Q9P0U3 419-644 limits assumed): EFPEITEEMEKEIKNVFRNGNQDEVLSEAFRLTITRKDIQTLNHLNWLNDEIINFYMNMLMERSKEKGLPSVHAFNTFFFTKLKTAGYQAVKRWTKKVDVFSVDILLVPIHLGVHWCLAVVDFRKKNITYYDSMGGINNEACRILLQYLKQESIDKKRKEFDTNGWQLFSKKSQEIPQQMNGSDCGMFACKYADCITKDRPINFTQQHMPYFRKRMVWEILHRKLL
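Controls: no-enzyme wells low, DMSO-plus-enzyme wells high control. Test system: human recombinant His6-tagged SENP1 catalytic domain enzyme. Reagent: SFCypet-SUMO1-SFYpet FRET protein substrate, 25 nM final. Doses: one dose per compound, 10 µM, 0.5% DMSO. Detection: FRET, CFP and YFP emission. Timing: 50 min reaction at room temperature.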
Myeloid diff MLP: induction of myeloid progenitor differentiation, primary screen, cell-based, flow cytometry, MLPCN library; actives 1% (n = 360,000); calls only at 10 µM; ER-HoxA9 myeloid progenitors, lysozyme-GFP differentiation; AID 624256, 2012;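 active means normalized GFP-positive differentiation at or above the plate's own cutoff, the solvent-only control mean plus 3 SD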;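 further: cells exposed to compound for four days before flow analysis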
VLA-4 inh: inhibition in human VLA-4 binding assay, primary screen, VLA-4 allosteric modulator project, MLPCN library, flow cytometry, VLA-4 expressing cells | ligand binding flow cytometry | inhibition, % (about 7 µM as worked out from the volumes in the protocol) | actives 0.2% (n = 330,000) | AID 2557, 2010; in the data active means inhibition above about 50%
Platelet DG rel: inhibitors of platelet dense granule secretion, primary screen, cell-based, MLPCN, human platelets. human platelet-rich plasma, SFLLRN dense granule ATP release, luminescence. inhibition, %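 (compounds screened at 7.5 µM in platelet-rich plasma)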. actives 0.22% (n = 300,000). AID 1663, 2009;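 active means mean replicate score, as percent of positive control, at or above 50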
Hits are given with their value. Rows were chosen to be rich in hits. Some 1.5% of all compounds tested hit in one or more screens of this group.

CCc1cc(C(=O)c2ccc(OC)cc2)c(N)s1 was read as SENP1 FRET inh inactive, Myeloid diff MLP inactive, VLA-4 inh inactive and Platelet DG rel inactive.
For CCOc1ccccc1NC(=O)COC(=O)c1c[nH]c2ccccc12 the results were SENP1 FRET inh inactive and Myeloid diff MLP inactive.
`Cc1ccc(-n2c(C)cc3c2CC(C)(C)CC3=O)cc1C` gave SENP1 FRET inh inactive, Myeloid diff MLP inactive, VLA-4 inh inactive and Platelet DG rel inactive.
O=C(COC(=O)c1ccccc1Br)NC1CCCC1 was read as SENP1 FRET inh inactive, Myeloid diff MLP active, VLA-4 inh inactive and Platelet DG rel inactive.
`Nc1ccc2nc(-c3ccccc3)sc2c1` gave SENP1 FRET inh inactive, Myeloid diff MLP inactive, VLA-4 inh inactive and Platelet DG rel 64.0.
Screening CCOC(CNC(=O)CN1C(=O)COc2ccc(S(=O)(=O)N3CC(C)CC(C)C3)cc21)OCC (stereo not given) returned SENP1 FRET inh inactive, Myeloid diff MLP inactive, VLA-4 inh inactive and Platelet DG rel inactive.
`O=[N+]([O-])c1ccc(O)c(/C=N/n2c(-c3ccccc3)n[nH]c2=S)c1` gave SENP1 FRET inh inactive, Myeloid diff MLP inactive, VLA-4 inh inactive and Platelet DG rel inactive.
For CCOC(=O)C1(CCOc2ccccc2)CCN(Cc2ccc3nonc3c2)CC1 the results were SENP1 FRET inh inactive, Myeloid diff MLP inactive, VLA-4 inh inactive and Platelet DG rel inactive.
For N#Cc1ccc(C(C(=O)NC2CCCCC2)n2c(=O)c(-c3cc4ccccc4[nH]3)nc3ccccc32)cc1 (stereo not given) the results were SENP1 FRET inh inactive and Myeloid diff MLP active.
O=C1CC(c2ccco2)CC(O)=C1C=Nc1cc(Cl)ccc1O (stereo not given) was read as SENP1 FRET inh 37, Myeloid diff MLP inactive, VLA-4 inh inactive and Platelet DG rel inactive.
Screening O=C(COc1cccc(Cl)c1)Nc1cc(S(=O)(=O)N2CCOCC2)ccc1N1CCOCC1 returned SENP1 FRET inh inactive, Myeloid diff MLP active, VLA-4 inh inactive and Platelet DG rel inactive.
For Cc1cc(O)c(-c2cc(C(=O)NCc3ccc4c(c3)OCO4)[nH]n2)cc1C the results were SENP1 FRET inh inactive, Myeloid diff MLP active, VLA-4 inh inactive and Platelet DG rel inactive.
`O=C(Nc1nccs1)c1ccc(Cl)cc1[N+](=O)[O-]` gave SENP1 FRET inh inactive, Myeloid diff MLP inactive, VLA-4 inh inactive and Platelet DG rel inactive.
NC(=S)NN=CCn1cc([N+](=O)[O-])c(=O)[nH]c1=O was read as SENP1 FRET inh inactive and Myeloid diff MLP inactive.
For COc1ccc(N2C(=O)C(=O)/C(=C(/O)c3ccc(C)cc3)C2c2cccnc2)cc1 (stereo not given) the results were SENP1 FRET inh inactive, Myeloid diff MLP active, VLA-4 inh inactive and Platelet DG rel inactive.
O=C1OCC/C1=C\NCCCCCCCCN/C=C1\CCOC1=O was read as SENP1 FRET inh inactive and Myeloid diff MLP inactive.
`CCCCCC(=O)NC(=S)Nc1cccc(-c2nc3ncccc3o2)c1` gave SENP1 FRET inh inactive, Myeloid diff MLP inactive, VLA-4 inh inactive and Platelet DG rel inactive.
Screening O=C1c2ccccc2C(=O)N1OS(=O)(=O)c1ccc(F)cc1 returned SENP1 FRET inh inactive, Myeloid diff MLP inactive, VLA-4 inh inactive and Platelet DG rel 60.
Screening CCCS(=O)(=O)c1nc(S(=O)(=O)c2ccc(C)cc2)c(N2CC(C)OC(C)C2)s1 (stereo not given) returned SENP1 FRET inh inactive, Myeloid diff MLP inactive, VLA-4 inh inactive and Platelet DG rel inactive.
Screening CCOc1ccc(C(=O)N2CCCC2C(=O)O)cc1 (stereo not given) returned SENP1 FRET inh inactive, Myeloid diff MLP active and VLA-4 inh inactive.
Screening COC(=O)c1cc2ccccc2c([N+](=O)[O-])c1O returned SENP1 FRET inh inactive and Myeloid diff MLP inactive.
`CCOC(=O)Cn1c2ccc(OC)cc2c2nc3ccccc3nc21` gave SENP1 FRET inh inactive, Myeloid diff MLP inactive, VLA-4 inh inactive and Platelet DG rel inactive.
`CCN(C[C@H]1N[C@@](CC)(C(=O)OC)[C@H]2C(=O)N(Cc3ccccc3)C(=O)[C@@H]12)C(=O)Nc1ccc(OC)cc1` gave SENP1 FRET inh inactive, Myeloid diff MLP active and VLA-4 inh inactive.
Screening O=C(O)Cc1sc(Nc2ccccc2)nc1-c1cccs1 returned SENP1 FRET inh inactive, Myeloid diff MLP active, VLA-4 inh inactive and Platelet DG rel inactive.

High-throughput results as filed in PubChem BioAssay.
